MrgX1 antag: antagonists of human MrgX1 receptor; MRGX1-HEK293 calcium flux, Fluo-4, BAM8-22 antagonism; hits give low values; AID 588676; Q96LB2; B-score at 10 µM; hit rate 1.3% among 310,000;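 active = calcium-response B-score plate-corrected more than 3 library SD below zero, starting fluorescence within 5 deviations, no agonist response on first addition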;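 note: peak minus trough fluorescence over baseline after final BAM8-22 challenge near maximal dose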
Target sequence (Q96LB2 whole entry, looked up): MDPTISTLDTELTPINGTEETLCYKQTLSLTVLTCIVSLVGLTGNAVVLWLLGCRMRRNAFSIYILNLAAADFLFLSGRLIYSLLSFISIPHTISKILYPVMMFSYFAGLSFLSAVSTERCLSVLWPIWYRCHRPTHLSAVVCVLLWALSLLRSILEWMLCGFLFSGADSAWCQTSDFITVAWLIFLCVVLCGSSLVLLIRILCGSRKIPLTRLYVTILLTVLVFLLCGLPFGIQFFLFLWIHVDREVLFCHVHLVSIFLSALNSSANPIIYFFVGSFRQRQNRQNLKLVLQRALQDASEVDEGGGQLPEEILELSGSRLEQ
RGS4 act: RGS4 potentiation or activation | AID 463111 | hit rate 0.92% among 310,000 | HEK293 M3R/inducible RGS4, carbachol calcium flux Fluo4; hits give low values | B-score at 10 µM;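 active = B-score of the integrated calcium signal more than 4 SD below the library mean, with starting fluorescence not abnormally high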;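 note: negative B-score means reduced calcium response which marks RGS4 activation or potentiation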
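Assay system: HEK293 FlpIn-TREx cells, stable M3R, doxycycline-inducible RGS4 / Probe or stimulus: carbachol, ECmax concentration / Times: overnight RGS4 induction, 30 min dye load 37 °C, 20 min compound RT / Signal: kinetic calcium fluorescence imaging with Fluo4-AM dye, 2 µM / Measure: Agonist-evoked peak-minus-minimum fluorescence over baseline, integrated ratio, B score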
RGS4 inh: inhibitors of human RGS4 | hit rate 0.45% among 310,000 | HEK293 M3R/RGS4 inducible, Fluo-4 calcium flux; hits give high values; triggered by carbachol at its EC20 | B-score at 10 µM | P49798 | AID 463165;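 active = B-score, a plate-corrected calcium signal, over three deviations above library mean, with baseline fluorescence within five deviations of library mean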;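 note: RGS4 expression induced by doxycycline in cells with stable M3 receptor; B-score is computed from the integrated fluorescence ratio over baseline after carbachol; higher B-score means a larger calcium signal and so more RGS4 inhibition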
Target sequence (P49798 whole entry, looked up): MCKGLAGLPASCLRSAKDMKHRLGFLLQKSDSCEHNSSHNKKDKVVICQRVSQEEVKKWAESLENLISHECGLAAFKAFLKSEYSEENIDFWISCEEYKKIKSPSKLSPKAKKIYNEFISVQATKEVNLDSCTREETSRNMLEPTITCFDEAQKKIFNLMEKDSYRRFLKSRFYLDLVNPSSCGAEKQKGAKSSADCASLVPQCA
MrgX1 PAM: human MrgX1 positive allosteric modulation, primary screen. Q96LB2. MrgX1-HEK293, Fluo-4 calcium flux, FDSS; hits give high values. B-score at 10 µM. hit rate 0.63% among 310,000. AID 588675;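 active = plate-corrected calcium response at least 3 library SD above typical, normal starting fluorescence, not activating the receptor alone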;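 note: compound read alongside a low EC10 to EC30 dose of BAM8-22 agonist; peak minus trough fluorescence over baseline measured at the second addition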
MrgX1 ag: activates human MrgX1 receptor signaling | AID 588627 | Q96LB2 | hit rate 0.44% among 310,000 | B-score at 10 µM | MrgX1-HEK293 cells, Fluo-4 calcium fluorescence, agonist mode; hits give high values;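 active = calcium response B-score plate-corrected fluorescence ratio at least 3 library SD, with starting fluorescence B-score inside 5 SD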
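Test system: HEK293 cells stably expressing human MrgX1 receptor; amount: 15,000 cells per well; doses: compound delivered in addition one of three; times: overnight plating before 1 h dye loading; detection: Fluo-4 NW calcium-flux fluorescence, kinetic read; read-out basis: B-scored fluorescence response ratio; controls: positive and negative controls per plate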
RGS4 activ val: RGS4 activation, validation assay; shares compounds with RGS4 act; HEK293 M3R/RGS4 inducible, carbachol calcium flux Fluo4; inhibition, % at 10 µM; hit rate 89% among 1,100; AID 602282;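 active = inhibition above 3 SD of the buffer control wells, cut at about 41% in these data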;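 note: signal is the integrated peak-minus-minimum Fluo4 fluorescence over baseline ratio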
RGS4 act ctr: activity in cells without induced RGS4 expression. inhibition, % at 10 µM. HEK293 M3R non-induced RGS4, Fluo4 calcium flux; after carbachol challenge at its EC90. shares compounds with RGS4 act. hit rate 82% among 1,100;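 active = inhibition exceeding 3 SD of buffer-only control wells, cut at about 26% in these data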;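 note: percent drop in integrated peak-minus-baseline over baseline Fluo4 ratio after carbachol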
Numbers stand for hits; – = inactive; · = no result shown. An excerpt weighted towards active compounds, which were near 3.5% of everything screened.

SMILES	MrgX1 antag	RGS4 act	RGS4 inh	MrgX1 PAM	MrgX1 ag	RGS4 activ val	RGS4 act ctr
CCCc1ccc(-c2cc(C(=O)N3CCN(c4ccccn4)CC3)c3ccccc3n2)cc1	–	-12	–	–	–	52	–
O=C(NNC(=S)NC1CCCCC1)c1sc2ccccc2c1Cl	–	–	–	–	–	·	·
CC1=C(C(=O)OC(C)(C)C)C(c2ccc3ccccc3c2)NC(=O)N1C (stereo unspecified)	–	-8.02	–	–	–	93.5	81.3
CCOC(=O)c1cc(-c2ccccc2)nc2nc(N(CC)CC)sc12	–	-9	–	–	–	88	76
CC(CN1CCCCC1)OC(=O)C(C)(c1ccccc1)c1ccccc1 (stereo unspecified)	–	-7.87	–	–	–	90.0	53.8
CCOc1ccc(NS(=O)(=O)c2ccc3ncsc3c2)cc1	–	–	–	–	–	·	·
COc1ccc(N(C)S(=O)(=O)c2ccc3c(c2)CCN3C(=O)C2CC2)c(OC)c1	–	–	–	–	–	·	·
CCOC(=O)c1ccc(NC(=S)N2CCSC2c2ccc(Br)cc2)cc1 (stereo unspecified)	–	-8.1	–	–	–	92	91
CCOc1cccc(C(=O)NC(=S)Nc2ccc(N3CCN(CC)CC3)cc2)c1	–	-11	–	–	–	92	87
O=C(Cc1ccc(Br)cc1)N/N=C/c1cccnc1	–	–	–	–	–	·	·
Cc1ccccc1N1CCN(CCCN2C(=O)CC(=C(c3ccccc3)c3ccccc3)C2=O)CC1	–	-8.4	–	–	–	90	43
CC1CC(OC(=O)C(O)c2ccccc2)CC(C)(C)N1C (stereo unspecified)	–	-10	–	–	–	77	38
O=C1N/C(=N\S(=O)(=O)Cc2ccccc2)S/C1=C/c1cccc([N+](=O)[O-])c1	–	–	–	–	–	·	·
CCCCc1ccc(NC(=S)N2CCCC(C)C2)cc1 (stereo unspecified)	–	–	–	–	–	·	·
CC1CCC(C(C)C)C(OC(=O)COC(=O)c2ccc(N)cc2)C1 (stereo unspecified)	–	–	–	–	–	·	·
COc1ccc(CNC(=O)C2CCC(CNS(=O)(=O)c3ccccc3)CC2)cc1 (stereo unspecified)	–	–	–	–	–	·	·
CCC(CC)C(=O)Nc1cccc(C(=O)N2CCOCC2)c1	–	-10	–	–	–	–	–
CC(C)CC(NC(N)=O)C(=O)NCCc1ccc(Cl)cc1Cl (stereo unspecified)	–	–	–	–	–	·	·
CC(Oc1ccc(-c2ccccc2)c(F)c1)c1ccn(S(=O)(=O)c2ccc(F)cc2)n1 (stereo unspecified)	–	–	–	–	–	·	·
CCCOc1ccc(-c2nc(SCc3ccccc3)[nH]c(=O)c2C#N)cc1OC	–	–	–	–	–	·	·
COc1cc(-c2cc(=O)c3c(O)c(OC)c(OC)cc3o2)cc(OC)c1O	–	-8.3	–	–	–	–	–
CCc1ccc(/C=C2\SC(=S)N(CCCC(=O)Nc3ccccc3C(=O)O)C2=O)cc1	–	–	–	–	–	·	·
O=C(C[n+]1cc(-c2ccc(Cl)c(Cl)c2)n2c1CCC2)N1c2ccccc2Sc2ccccc21	–	-11	–	–	–	93	95
CCCCc1n[nH]c(=S)n1Cc1ccc(C)cc1	–	-8.3	–	–	–	72	29
Cc1nccn1CCc1n[nH]c(=S)n1Cc1ccccc1	–	-9.5	–	–	–	86	68
SMILES	MrgX1 antag	RGS4 act	RGS4 inh	MrgX1 PAM	MrgX1 ag	RGS4 activ val	RGS4 act ctr
O=C(NNC(=O)C1CCCCC1)c1ccncc1	–	–	–	–	–	·	·
CCOc1ccc(OCc2ccc(C(=O)N3CCCC3)o2)cc1	–	–	–	–	–	·	·
COc1ccccc1CN1CCC(CNS(=O)(=O)c2cc(-c3onc(C)c3C)ccc2OC)CC1	–	-8	–	–	–	90	65
COc1ccccc1N1CCN(C(=O)CSc2nc3ccccc3nc2N2CCC(C)CC2)CC1	–	-7.66	–	–	–	43.5	–
Cc1ccc2c(c1)/C(=N/OC(=O)c1ccc(F)cc1)CCS2	–	–	–	–	–	·	·
Cc1ccc(S(=O)(=O)NN2C(=O)/C(=C\c3ccc(Cl)cc3)SC2=S)cc1	–	–	–	–	–	·	·
CCOC(=O)c1c(NC(=O)c2cccc(N3C(=O)CCC3=O)c2)sc2c1CCN(CC)C2	–	-9.8	–	–	–	90.5	44.3
O=C(NCCNCc1cccs1)c1ccccc1F	–	–	–	–	–	·	·
CNCCOc1ccccc1-c1ccccc1	–	–	–	–	–	·	·
Cc1ccc(-c2cnn3c(N4CCOCC4)cc(C)nc23)cc1	–	–	–	–	–	·	·
COc1ccc(OC)c(-c2csc(NC(=O)c3ccc(F)cc3)n2)c1	–	-8.3	–	–	–	82	52

Screening data as filed in PubChem BioAssay.
